From PubChem
PP1 inh: blocks human PP1-alpha phosphatase, a PP5 counter-screen. inhibition, % at 6.7 µM. purified PP1alpha, OMFP fluorescence. AID 2235. hit rate 0.9% among 320,000;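 active = inhibition above the mean inhibition of all tested compounds plus 3 SD, computed separately for each screening campaign, cut at about 15% in these data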
PP5 primary: inhibitors of human protein phosphatase 5 (PP5) | purified PP5c, OMFP substrate fluorescence | inhibition, % at 6.7 µM | hit rate 0.18% among 320,000;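 active = inhibition above the campaign's mean inhibition across all tested compounds plus 3 SD, cut at about 9.5% in these data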;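 note: 0% = DMSO only and 100% = 100 µM cantharidin control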
Target sequence (P53041 whole entry, looked up): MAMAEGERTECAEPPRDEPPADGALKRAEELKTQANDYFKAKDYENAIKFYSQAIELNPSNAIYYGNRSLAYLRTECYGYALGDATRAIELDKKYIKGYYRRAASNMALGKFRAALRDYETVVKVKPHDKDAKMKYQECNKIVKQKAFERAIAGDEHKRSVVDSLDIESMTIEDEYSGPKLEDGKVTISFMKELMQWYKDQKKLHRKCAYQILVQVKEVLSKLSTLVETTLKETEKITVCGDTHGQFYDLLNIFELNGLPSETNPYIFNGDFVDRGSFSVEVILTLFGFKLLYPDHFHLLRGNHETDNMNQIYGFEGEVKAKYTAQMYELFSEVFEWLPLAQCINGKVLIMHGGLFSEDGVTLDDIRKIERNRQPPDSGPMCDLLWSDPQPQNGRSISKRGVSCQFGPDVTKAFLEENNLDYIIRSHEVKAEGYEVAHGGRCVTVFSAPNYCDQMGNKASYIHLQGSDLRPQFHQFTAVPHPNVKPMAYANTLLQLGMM
EBNA-1 inhibitor: blocks EBNA-1 binding to DNA; EBNA-1 DNA binding, fluorescence polarization; inhibition, % at 14.8 µM; hit rate 0.34% among 300,000; in the data active = inhibition above about 28%
ZTA counter: ZTA (EBV) inhibition in EBNA-1 counter-screen; P03206; inhibition, % at 11 µM; AID 2234; ZTA-DNA binding, fluorescence polarization; hit rate 0.15% among 320,000; in the data active = inhibition above about 33%
HCV core dimer: blocks dimerization of HCV core protein. TR-FRET GST/Flag-core106 dimerization, 1536-well. inhibition, % at 5 µM. hit rate 0.33% among 300,000. AID 1899;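 active = inhibition above the mean of all tested compounds plus 3 SD, set per screening campaign, cut at about 45% in these data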
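System: GST-tagged and Flag-tagged HCV core protein residues 1-106 / Input: core106 proteins, GST 13.5 nM and Flag 17 nM / Buffer or medium: KF-containing HEPES buffer, pH 7.45, DTT, CHAPS, BSA / Probe or stimulus: Eu-anti-GST and XL665-anti-Flag labelled anti-tag antibodies / Schedule: 4 h, 22.5 °C incubation / Technique: TR-FRET 671 and 617 nm emission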
PP1 inh confirm: confirmation of human PP1 phosphatase inhibitors | shares compounds with PP1 inh | purified PP1alpha, OMFP substrate fluorescence | inhibition, % at 6.7 µM | hit rate 52% among 1,900 | AID 2358;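 active = mean PP1 inhibition above a set limit taken from the earlier primary screen, cut at about 15% in these data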
PP5 counter: PP5 phosphatase inhibition, counter-screen for PP1 inhibitors | purified PP5c, OMFP fluorescence | hit rate 4% among 1,900 | inhibition, % at 6.7 µM | shares compounds with PP1 inh;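 active = mean PP5 inhibition over triplicate wells above about 9.5% taken from the earlier PP1 screen, limit read from the data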
* hit, by the source's call; . = not tested or not shown. Sampled rows, rich in hits. Any-hit rate of the full collection: about 1.7%.

SMILES	PP1 inh	PP5 primary	EBNA-1 inhibitor	ZTA counter	HCV core dimer	PP1 inh confirm	PP5 counter
COc1cnc(-c2ccccn2)nc1Sc1ccccc1Cl	47*	6	-5	-13	1	51*	6
Cc1ccccc1NC(=O)CN1C(=O)N/C(=C\c2ccccc2OCc2ccc(C(=O)O)cc2)C1=O	18*	3	-11	4	-4	16*	-7
COCCN1C(=O)Cc2c1nc(N)c1c(N)nc(N3CCN(c4ccc(F)cc4)CC3)c(C#N)c21	19*	1	3	4	28	8	7
CCc1c(C)nc2cc(-c3cccc(Br)c3)[nH]n2c1=O	2	-3	2	5	-5	.	.
CC1CCCCN1S(=O)(=O)c1ccc(C(=O)Nc2nnc(-c3ccccn3)o2)cc1 (stereo not given)	23*	4	-7	-15	-4	22*	1
CCOc1ccc(-n2c(O)c(/C=N/NC(=O)C3COc4ccccc4O3)c3ccccc3c2=O)cc1 (stereo not given)	23*	1	10	14	13	28*	-6
CCc1ccc2c(c1)C(NC(C)=O)C(=O)N2CCN1CCOCC1 (stereo not given)	41*	4	-2	4	-2	36*	-4
CCOC(=O)c1sc(NC(=O)C(C)(C)C)cc1C	-2	0	9	-1	2	.	.
Cc1ccc(NC(=O)C2C3CCC(O3)C2C(=O)O)cc1Cl (stereo not given)	75*	75*	7	14	1	12	25*
Cc1ccc2nc(/N=C(\N)NC(=O)NC3CCCCC3)nc(C)c2c1	22*	2	-6	-3	-2	33*	1
CC(C)=CCc1c(O)cc2oc3c(CC=C(C)C)c(O)c(O)c(CC=C(C)C)c3c(=O)c2c1O	39*	4	-4	-14	58*	33*	0
N#Cc1ccccc1NC(=O)CSc1nnc(-c2ccncc2)o1	33*	3	-3	-13	-3	-2	-2
O=C(Cn1cnc2ccccc21)N1CCN(S(=O)(=O)c2ccccc2)CC1	4	0	-8	-13	-1	.	.
O=C(/C=C/c1ccccc1)NC(=S)NNC(=O)Cc1cccs1	24*	-1	0	-2	5	17*	-4
COC(=O)C(N)CCCCN (stereo not given)	-9	1	-4	16	-5	.	.
CCN(CC)C(=O)CSc1ncnc2c(-c3cccs3)nsc12	25*	3	10	-1	47*	6	-3
Clc1cccc(CSc2ccc(-c3ccco3)nn2)c1	0	0	-10	9	12	.	.
COc1ccc(C(=O)Nc2ccc(C(=O)c3ccccc3)cc2)cc1	-2	-1	11	10	8	.	.
CSCCC(NC(=O)COc1ccccc1)C(=O)O (stereo not given)	-7	-1	-9	10	-2	.	.
COc1ccccc1NC(=O)c1cc2ccc(O)cc2o/c1=N\O	0	3	-1	-10	-21	.	.
COc1ccc(CCNC(=O)COc2ccc(S(=O)(=O)NCC(C)C)cc2Cl)cc1OC	18*	2	-2	-1	6	-1	0
CC[n+]1c(/C=C/Nc2ccccc2)sc2ccccc21	0	3	-11	-13	-4	.	.
Cc1sc(N(C(=O)CCc2ccccc2)c2ccc(C(=O)O)cc2)nc1-c1ccccc1	20*	5	5	-2	22	15*	0
COC(=O)c1sc(N2C(=O)C(O)=C(C(=O)c3ccc(C)o3)C2c2ccc([N+](=O)[O-])cc2)nc1C (stereo not given)	43*	1	0	3	13	29*	-1
COc1ccc(N2C3=C(CC4=C2CCCC4=O)C(=O)CCC3)cc1	34*	0	-1	-3	39	3	4
SMILES	PP1 inh	PP5 primary	EBNA-1 inhibitor	ZTA counter	HCV core dimer	PP1 inh confirm	PP5 counter
CC[n+]1c(/C=C/C=C/N(C(C)=O)c2ccccc2)sc2cc(OC)ccc21	7	1	7	-4	-8	.	.
Nc1ccc(C(=O)Nc2ccc(Nc3ccncc3)cc2)cc1	-3	-2	16	-3	-63	.	.
COc1cc(C(=O)NCC(=O)NNC(=O)C2COc3ccccc3O2)cc(OC)c1OC (stereo not given)	9	6	.	5	.	.	.
COc1cccc(-n2nnc3c(=O)n(Cc4ccc(F)cc4)cnc32)c1	40*	2	18	-6	5	-2	-1
NC(=O)c1nn(-c2ccccc2)nc1NC(=O)CN1CCCCC1	47*	4	-12	8	5	-5	-6
COCCn1c(SCC(=O)NC2CC2)nc2ccccc21	-1	-2	.	0	.	.	.
CCCCCCOc1ccc(/C(C)=N/NC2=NCCN2)cc1	20*	3	-2	-2	-13	-1	-3
Oc1c(C(Nc2cccc(C(F)(F)F)c2)c2ccncc2)ccc2cccnc12 (stereo not given)	18*	4	-11	-24	-3	14	-3
Cc1cc(S(=O)(=O)NCc2ccccc2)ccc1OCC(=O)NCc1ccncc1	0	5	-17	-7	6	.	.
COc1cccc(C2c3c(-c4cc(Cl)c(C)cc4O)n[nH]c3C(=O)N2Cc2cccnc2)c1 (stereo not given)	19*	8	-11	4	15	12	-1
Cc1cccnc1Nc1nc(-c2ccccc2)cs1	-1	2	-5	0	2	.	.
Cc1ccc(N2C(=O)C3CC(c4ccccc4)=C4C5C=CC(C6C(=O)N(c7ccc(C)cc7)C(=O)C56)C4C3C2=O)cc1 (stereo not given)	0	-4	10	10	28	.	.
CCOC(=O)C1=C(O)C(=O)NC(c2ccccc2)=C(OC2CCCCC2)C1	24*	1	-4	-27	-1	31*	-1
Oc1cccc2ccc(/C=C/c3cccs3)nc12	24*	2	1	-2	-7	19*	-1
C#CCOc1ccc(/C=C2\SC(=S)N(Cc3cccnc3)C2=O)cc1	-1	-3	24	-2	2	.	.
O=C(O)c1n[nH]c2c1CC(C1CCCCC1)CC2 (stereo not given)	19*	3	2	-3	1	8	0
CCCN(Cc1cc2ccc(C)cc2[nH]c1=O)S(=O)(=O)c1ccccc1	2	5	-5	2	8	.	.
O=c1c(N=Nc2ccc(O)cc2)c(-c2ccccc2)[nH]n1-c1ccc([N+](=O)[O-])cc1	-5	-1	3	20	5	.	.
Cc1oc2cc(OC(C)C(=O)O)ccc2c(=O)c1Oc1ccccc1 (stereo not given)	-2	4	-3	-25	0	.	.
Cc1ccc(-n2nnnc2-c2ccccc2Br)cc1	0	0	-4	-5	-1	.	.
COc1ccc(-c2cn(Cc3ccc(C)cc3)nn2)cc1	0	-1	7	4	-16	.	.
CCOc1ccc(/C=N/NC(=O)c2cc(-c3ccco3)nc3ccccc23)cc1	0	0	2	5	24	.	.
